# Data published in ChEMBL document CHEMBL1268845, “A convenient synthesis and molecular modeling study of novel purine and pyrimidine derivatives as CDK2/cyclin A3 inhibitors” (Bioorg Med Chem, 2010).
# What was measured:
# [1] = Cytotoxicity against mouse EAC cells after 48 hrs; assay type: functional; conditions: Ehrlich
# Method in brief: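 EAC cells were harvested by needle aspiration of ascitic fluid from pre-inoculated female Swiss albino mice and maintained by weekly intraperitoneal transplantation. They were suspended in saline at 2.5 × 10^6 per mL and exposed for 48 h to serial dilutions from 10^-9 to 10^-4 M in DMSO/saline. The read-out was GI50.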
# [2] = tested on: CDK2/cyclin A3 (Marthasterias glacialis); assay: Inhibition of starfish CDK2/cyclin A3 by ELISA
Compound,GI50 [1] [µM],IC50 [2] [µM]
CC(=O)CC1(C)N=C(C(N)=O)c2[nH]c(=O)n(S(=O)(=O)c3ccc(C)cc3)c2N1 (stereo unspecified),16,13
COc1cc(OC)c(/C=N/C(C#N)=C(/C#N)NC(=O)NS(=O)(=O)c2ccc(C)cc2)c(OC)c1,26,38
Nc1nc(OC[C@H]2CCC(=O)N2)c2nc[nH]c2n1,18,35
COc1cccc(/C=N/C(C#N)=C(/C#N)NC(=O)NS(=O)(=O)c2ccc(C)cc2)c1OC,27,43
COc1cc(/C=N/c2c(C#N)nc(=O)[nH]c2NS(=O)(=O)c2ccc(C)cc2)cc(OC)c1,19,35
Cc1ccc(S(=O)(=O)n2c3c([nH]c2=O)C(C(N)=O)=NC(C)(C)N3)cc1,15,14
COc1ccc(/C=N/c2c(C#N)nc(=O)[nH]c2NS(=O)(=O)c2ccc(C)cc2)cc1,17,39
Cc1ccc(S(=O)(=O)NC(=N)c2[nH]c(=O)[nH]c2C#N)cc1,28,45
COc1cc(OC)c(/C=N/c2c(C#N)nc(=O)[nH]c2NS(=O)(=O)c2ccc(C)cc2)c(OC)c1,16,38
COc1cc(/C=N/C(C#N)=C(/C#N)NC(=O)NS(=O)(=O)c2ccc(C)cc2)cc(OC)c1,25,42
Cc1ccc(S(=O)(=O)NC(=O)N/C(C#N)=C(\N)C#N)cc1,12,32
COc1ccc(/C=N/C(C#N)=C(/C#N)NC(=O)NS(=O)(=O)c2ccc(C)cc2)cc1,10,39
COc1cccc(/C=N/c2c(C#N)nc(=O)[nH]c2NS(=O)(=O)c2ccc(C)cc2)c1OC,21,36
